Sampled rows, rich in hits. Any-hit rate of the full collection: about 1.8%.
M5 PAM – CHRM5 positive allosteric modulation. P08912. CHO-K1 hM5, Fluo-8 calcium, ACh EC20 PAM; 0% = ACh EC20, 100% = ACh EC100. activation, % at 3 µM. 0.3% of 360,000 active. AID 624038;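 active = activation above the run cutoff, the mean activation of all test compounds plus 3 SD, cut at about 18% in these data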
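Assay system: CHO-K1 hM5 cells. Also added: acetylcholine at EC20 concentration, added after compound. Dosing: 3 µM, single dose. Times: compound preincubation 140 s before EC20 acetylcholine addition. Signal: Fluo-8 calcium fluorescence. Measure: % activation relative to EC20 and EC100 ACh responses. Repeats: singlicate, one well per test compound.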
CHRM4 PAM – potentiates acetylcholine response at human M4 receptor | P08173 | CHO-K1 hM4/Gqi5, Fluo-8 calcium fluorescence, ACh EC20; 0% = ACh EC20, 100% = maximal ACh | activation, % at 3 µM | 0.4% of 360,000 active | AID 624126;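 active = activation above its plate's cutoff, the mean activation of sample wells plus 3 SD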
Target sequence (P08173 whole entry, looked up): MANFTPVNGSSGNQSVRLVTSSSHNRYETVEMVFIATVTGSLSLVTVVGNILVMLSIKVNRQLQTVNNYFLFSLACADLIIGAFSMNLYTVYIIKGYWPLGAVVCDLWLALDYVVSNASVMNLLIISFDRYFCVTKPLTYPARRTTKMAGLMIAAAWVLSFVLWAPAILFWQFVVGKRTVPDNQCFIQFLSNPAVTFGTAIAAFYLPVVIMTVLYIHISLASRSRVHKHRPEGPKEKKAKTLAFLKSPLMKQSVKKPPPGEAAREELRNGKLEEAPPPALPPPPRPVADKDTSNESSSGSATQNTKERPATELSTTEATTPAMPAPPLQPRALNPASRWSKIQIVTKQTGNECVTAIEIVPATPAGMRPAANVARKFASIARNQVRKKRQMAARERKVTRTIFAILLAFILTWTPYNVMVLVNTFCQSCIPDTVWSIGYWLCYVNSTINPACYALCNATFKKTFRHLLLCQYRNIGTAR
M4 ag – agonists of human muscarinic M4 receptor (CHRM4) | 0.14% of 360,000 active | P08173 | CHO-K1 hM4/Gqi5, Fluo-8 calcium fluorescence; vehicle 0%, full acetylcholine response 100% | AID 624127 | activation, % at 3 µM;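 active = activation above the run mean over all test wells plus 3 SD, cut at about 32% in these data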;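 note: peak over basal fluorescence ratio per well then scaled between controls; 0% = DMSO wells and 100% = acetylcholine at EC100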
M5 ag – agonists of human muscarinic M5 receptor (CHRM5); P08912; CHO-K1 hM5 cells, Fluo-8 calcium fluorescence; 0% DMSO wells, 100% maximal acetylcholine response; activation, % at 3 µM; 0.19% of 360,000 active; AID 624037;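 active = activation above the run's mean over test compounds plus 3 SD, cut at about 23% in these data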;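 note: signal is peak over basal fluorescence ratio across the kinetic read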
CHRM5 antagonist – antagonists of human muscarinic M5 receptor (CHRM5) | P08912 | CHO-hM5 cells, Fluo-8 calcium fluorescence, ACh EC80 | inhibition, % at 3 µM | 0.59% of 360,000 active;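 active = inhibition above a per-plate cutoff, the mean of that plate's test compounds plus 3 SD, cut at about 27% in these data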;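 note: 0% = acetylcholine EC80 with DMSO and 100% = DMSO without agonist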
M4 antag – blocks acetylcholine activation of human M4 receptor; 0.73% of 360,000 active; AID 624125; P08173; inhibition, % at 3 µM; CHO-hM4 cells, ACh EC80, Fluo-8 calcium fluorescence;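 active = inhibition above its plate's cutoff, the mean inhibition of sample wells plus 3 SD, cut at about 27% in these data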;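 note: 0% = acetylcholine EC80 with DMSO and 100% = DMSO without agonist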
* = called active by the depositor.

SMILES | M5 PAM | CHRM4 PAM | M4 ag | M5 ag | CHRM5 antagonist | M4 antag
Clc1cccc(-c2ccc(-c3nc4ccccn4c3NCc3ccccc3)cc2)c1 | -17 | -9 | 6 | 0 | 14 | 29*
CN(C)CC#CCC(O)(c1ccccc1)C1CCCCC1 (centres undefined) | -31 | -17 | 3 | -16 | 96* | 92*
Cc1ccc(Cn2nnc3c(=O)[nH]c(C4CCN(S(=O)(=O)c5ccc(F)cc5)CC4)nc32)cc1 | -2 | -31 | -2 | -2 | 5 | 32*
COc1ccc(-c2csc(NC(=S)NC(=O)c3ccc4ccccc4c3)n2)cc1OC | 18* | 6 | 1 | -1 | -28 | 0
C=CC[C@H](CC(=O)N(CCO)Cc1ccccc1)C(=O)NC[C@H](OC(=O)[C@@H](CC=C)Cc1ccc(F)cc1)c1ccccc1 | -30 | -14 | 21 | 0 | 20 | 30*
Cn1cnc([N+](=O)[O-])c1S(=O)(=O)Oc1cccc2ccccc12 | -2 | 0 | 4 | -1 | 13 | 16
Cc1cccc(C)c1NC(=O)CN(C)C(=O)CN1C(=O)NC2(CCCC2)C1=O | 0 | -2 | 0 | -4 | 0 | -2
O=C(N[C@@H]1C[C@H]2CC[C@@H]1C2)c1ccco1 | -5 | -2 | -1 | -3 | 17 | 2
COc1ccc(C(CCNCc2ccc(OC(C)C)cc2)C(C)C)cc1 (centres undefined) | -23 | -19 | 27 | -2 | 13 | 23
CC(C)Cc1ccc(C(C)C(N)=NCCc2ccccc2)cc1 (centres undefined) | -2 | -15 | 13 | -5 | 6 | 4
Cc1cccc(NC(=O)CCCN2C(=O)C3CC=CCC3C2=O)c1 (centres undefined) | -2 | 1 | 0 | -4 | 7 | 0
O=C1N=c2ccccc2=C1c1sc(NS(=O)(=O)c2ccccc2)nc1O | 8 | 28* | -1 | -2 | 4 | 0
Cc1cc(-c2cn3ccccc3n2)c(C)n1-c1ccccc1 | -15 | -22 | 0 | -6 | -1 | 41*
CCN(CC(=O)Nc1ccc(NC(C)=O)cc1)C(=O)CC1OC(=O)c2ccccc21 (centres undefined) | 2 | 1 | 0 | -4 | 0 | -4
CCCCn1nnnc1C(C1CC1)N1CCN(C/C=C/c2ccccc2)CC1 (centres undefined) | -12 | -6 | 3 | -7 | 3 | 5
O=C(Nc1ccccc1)Nc1csc2ccccc12 | -29 | -8 | 16 | 10 | 29* | 11
CCCNC(=O)C[C@@H]1C[C@H]2c3cc(NC(=O)c4ccc5c(c4)OCO5)ccc3O[C@H]2[C@@H](CO)O1 | -2 | 1 | 0 | 1 | -2 | -14
CCC(c1nnnn1C(C)(C)C)N1CCN(C/C=C/c2ccccc2)CC1 (centres undefined) | -2 | 5 | 3 | -7 | 5 | -13
O=C(Nc1ccc(N2CCN(c3ccc(C(F)(F)F)cn3)CC2)nc1)c1cccs1 | -3 | 5 | 0 | 0 | 9 | -4
Cc1cccc(C)c1NC(=O)C(C1CC1)n1c(-c2ccc(=O)[nH]c2)nc2ccccc21 (centres undefined) | 21* | 6 | 1 | 1 | -21 | -7
CS(=O)(=O)N1CCC(Oc2ccccc2C(=O)NCCCc2cccnc2)CC1 | -4 | -12 | 2 | 1 | 13 | 8
COc1ccccc1NC(=O)C1CCCN(c2nc(C)cc(C)n2)C1 (centres undefined) | -7 | 17* | -1 | -4 | 8 | -4
CC(=O)NS(=O)(=O)c1ccc(NC(=O)c2cc(-c3cccs3)nc3ccccc23)cc1 | 0 | 22* | 2 | 1 | 14 | 0
COC(=O)c1ccc(OCCN2CCCCCC2)cc1 | -5 | -18 | 0 | -10 | 7 | 19
Cc1ccc2c(c1C)NC(C(=O)O)C1CC=CC21 (centres undefined) | 12 | 6 | 0 | 4 | -17 | 13
SMILES | M5 PAM | CHRM4 PAM | M4 ag | M5 ag | CHRM5 antagonist | M4 antag
O=C(COC(=O)COc1ccc(Cl)cc1Br)NC1CC1 | -7 | 4 | 2 | 0 | 4 | -21
CCOc1ccc(NC(=O)CN(C)C(=O)CCC2CCCCC2)cc1OCC | 1 | 2 | 3 | -3 | 10 | 2
CCn1nc(C(=O)OCC(=O)N2CC(=O)Nc3ccccc32)c2ccccc2c1=O | 5 | 23* | 0 | -1 | -6 | -6
Cc1ccccc1C(OCCN(C)C)c1ccccc1 (centres undefined) | -19 | -18 | 2 | -1 | 92* | 62*
CCOc1cc(/C=C2\CCCc3c2nc2ccccc2c3C(=O)O)ccc1OC | -8 | -10 | 44* | 16 | 6 | 4
CCN1CCN(c2c(Cl)cccc2NC(=O)c2cc3ccccc3o2)CC1 | -2 | 12 | 5 | -6 | -9 | -22
Cc1cccc(C(=O)N/C(=C\c2ccco2)C(=O)N2CCCC2)c1 | -2 | -2 | -1 | -1 | 5 | 3
c1ccc(CNc2nc(NCCc3ccncc3)c3sccc3n2)cc1 | -20 | -16 | 155* | 96* | 99* | 100*
CCOC(=O)C(NC(=O)CC)(Nc1cc(C)on1)C(F)(F)F (centres undefined) | 6 | 34* | 1 | -3 | -7 | -8
CCCOc1ccc(/C=C/C(=O)O)cc1OC | 0 | 19* | 1 | 1 | 7 | -15
Cc1ccc(NC(=O)Cc2nn(C)c(=O)c3ccccc23)cc1F | -16 | -12 | 5 | 5 | 15 | 33*
COc1cccc(N2CCN(c3ncnc4c3[nH]c3ccc(F)cc34)CC2C)c1 (centres undefined) | -23 | -23 | 28 | 7 | 77* | 85*
